Experimental data: publication PMC9078949 (RSC Advances, 2018)
“And” between values parts separate entries of the source, which are not always exact repeats. Equal values may be shown once.

Tests used:
[1] = molecular target: T1, CXCR1 (Homo sapiens, UniProt P25024); assay: CXCR1 antagonistic activity assay; type: cell-based
T1 sequence (P25024 1-350): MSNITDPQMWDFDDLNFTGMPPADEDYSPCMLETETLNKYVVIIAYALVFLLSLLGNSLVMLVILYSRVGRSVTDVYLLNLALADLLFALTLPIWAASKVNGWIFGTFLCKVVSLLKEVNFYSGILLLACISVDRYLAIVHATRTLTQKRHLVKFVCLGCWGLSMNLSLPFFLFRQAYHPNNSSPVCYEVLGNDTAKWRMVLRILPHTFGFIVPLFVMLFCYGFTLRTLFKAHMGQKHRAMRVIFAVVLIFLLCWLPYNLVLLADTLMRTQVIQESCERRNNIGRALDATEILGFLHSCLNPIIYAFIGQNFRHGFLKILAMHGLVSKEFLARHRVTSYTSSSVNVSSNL
Method in brief: (§1)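 HEK293 cells stably co-expressing Gα16 with either CXCR1 or CXCR2 were seeded and grown for 24 h. They were loaded with 2 μmol L−1 Fluo-4 AM in HBSS (pH 7.4, with BSA and 250 μmol L−1 sulfinpyrazone) for 45 min at 37 °C, and excess dye was removed. Test compound was added for 10 min at room temperature before IL-8 injection. Calcium signal was read at ex 485/em 525 nm. IC50 came from nonlinear regression of log concentration–response curves; each experiment was run ≥3 times.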

[2] = molecular target: T2, CXCR2 (Homo sapiens, UniProt P25025); assay: CXCR2 antagonistic activity assay; type: cell-based
T2 sequence (P25025 1-360): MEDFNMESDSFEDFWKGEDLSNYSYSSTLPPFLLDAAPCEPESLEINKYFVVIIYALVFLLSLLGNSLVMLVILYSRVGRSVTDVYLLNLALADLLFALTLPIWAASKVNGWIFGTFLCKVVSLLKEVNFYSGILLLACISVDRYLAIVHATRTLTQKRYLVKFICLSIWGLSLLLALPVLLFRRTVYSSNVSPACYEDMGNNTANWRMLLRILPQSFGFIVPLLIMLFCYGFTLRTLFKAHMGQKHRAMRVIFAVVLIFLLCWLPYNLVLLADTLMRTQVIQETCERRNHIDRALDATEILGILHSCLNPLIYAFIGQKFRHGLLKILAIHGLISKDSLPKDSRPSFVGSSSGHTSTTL
Method in brief: as §1

[3] = tested on: CFPAC1 cells; assay: Anti-proliferation assay; type: cell-based; details: 6.25, 12.5, 25, 50 and 100 μM; 72 h; MTT
Method in brief: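 CFPAC1 pancreatic cancer cells were seeded at 4000 cells per well and left to adhere for 24 h. They were then exposed for 72 h to medium alone or to test compound at 6.25, 12.5, 25, 50 or 100 μM. Viability was read by MTT. Growth inhibition (%) = [1 − (A/B)] × 100, where A is treated and B is untreated absorbance.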

[4] = SIF stability assay; type: in vitro ADME; details: @45 min, 37 °C, pH 7.4
Method in brief: (§2)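 Two media were used. SIF: pancreatin 0.68 g per 100 mL of 50 mM potassium phosphate, pH 7.4. SGF: pepsin 3.2 g per 1000 mL of water with 2.0 g NaCl and 7.0 mL concentrated HCl, pH about 1.2. Test article was added from a 100 μg mL−1 stock and incubated at 37 °C with gentle agitation. Samples at 0, 15 and 45 min were quenched in methanol with 1 μg mL−1 internal standard and analysed by LC/MS. Percent remaining relative to 0 min used the peak-area ratio.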

[5] = Liver microsome stability assay, rat; type: in vitro ADME; details: @45 min, 37 °C, NADPH
Method in brief: (§3)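 Rat or human liver microsomes (1 mg mL−1) were mixed with NADPH (from a 50 mM stock) and pre-warmed for 5 min at 37 °C. Reactions were started with test article from a 100 μg mL−1 stock and kept at 37 °C. Samples at 0, 15 and 45 min were quenched in methanol containing 1 μg mL−1 internal standard, then centrifuged and analysed by LC/MS. Disappearance was derived from the analyte/internal standard peak-area ratio.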

[6] = Liver microsome stability assay, human; type: in vitro ADME; details: @45 min, 37 °C, NADPH
Method in brief: as §3

[7] = Plasma stability assay, human plasma; type: in vitro ADME; details: @45 min, 37 °C
Method in brief: (§4)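 Rat or human plasma was spiked with test article from a 100 μg mL−1 stock and incubated at 37 °C with gentle agitation. Aliquots taken at 0, 15 and 45 min were quenched in methanol containing 1 μg mL−1 internal standard, then centrifuged and analysed by LC/MS. Percent remaining relative to 0 min was based on the analyte/internal standard peak-area ratio.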

[8] = tested on: CFPAC1 cells; assay: Cell migration assay; type: cell-based; details: 10 μM, 24 h, 3 visual fields, control group 1221 ± 57 cells
[9] = tested on: CFPAC1 cells; assay: Wound healing assay; type: cell-based; details: Homo sapiens, CFPAC-1, 48 h, read-out: migration inhibitory rate
Method in brief: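 CFPAC1 cells were seeded at 5 × 10^5 per well in 6-well plates and grown to 90% confluence. The monolayer was scratched with a sterile pipette tip and rinsed three times with PBS. Cells were then exposed to 1‰ DMSO or 10 μM test compound. Wounds were photographed at 0, 24 and 48 h. Inhibition (%) = [1 − (0 h area − 24 h or 48 h area)/0 h area] × 100.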

[10] = SGF stability assay; type: in vitro ADME; details: @45 min, 37 °C, pH about 1.2
Method in brief: as §2

[11] = Oral pharmacokinetic study in rats; type: in vivo; details: SD, rat, plasma, 10 mg/kg
Method in brief: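 SD rats received test compound at 10 mg kg−1 by oral gavage in 2% DMSO + 98% (0.5% MC). Venous blood was sampled at 0, 0.25, 0.5, 1, 2, 4, 6, 8 and 24 h. Plasma was separated by centrifugation, stored at −20 °C and assayed by LC/MS. Cmax, Tmax, t1/2 and AUC were then calculated.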

[12] = Plasma stability assay, rat plasma; type: in vitro ADME; details: @45 min, 37 °C
Method in brief: as §4

Structure (SMILES)	IC50 [1]	IC50 [2]	Ratio = CXCR1 IC50/CXCR2 IC50 (selectivity for CXCR2 over CXCR1) [2]	other results
CN(C)C(=O)c1cccc(Nc2c(NC3C[C@H]4C[C@@H]3C3CCC[C@@H]34)c(=O)c2=O)c1O (stereo partly drawn) [1d, 2-Hydroxy-N,N-dimethyl-3-((2-(((4R,7R,7aR)-octahydro-1H-4,7-methanoinden-5-yl)amino)-3,4-dioxocyclobut-1-en-1-yl)amino)benzamide]	6.7 µM	1 µM	6.7	–
CN(C)C(=O)c1cccc(Nc2c(NCC3C[C@H]4C=C[C@@H]3C4)c(=O)c2=O)c1O (stereo partly drawn) [1e, 3-((2-((((1S,4S)-Bicyclo[2.2.1]hept-5-en-2-yl)methyl)amino)-3,4-dioxocyclobut-1-en-1-yl)amino)-2-hydroxy-N,N-dimethylbenzamide]	30.8 µM	2.6 µM	11.8	–
CN(C)C(=O)c1cccc(Nc2c(NC3C[C@H]4CC[C@]3(C)C4(C)C)c(=O)c2=O)c1O (stereo partly drawn) [1c, 3-((3,4-Dioxo-2-(((1R,4R)-1,7,7-trimethylbicyclo[2.2.1]heptan-2-yl)amino)cyclobut-1-en-1-yl)amino)-2-hydroxy-N,N-dimethylbenzamide]	35.6 µM	5.5 µM	6.5	–
O=C(c1cccc(Nc2c(NC3C[C@@H]4CC[C@H]3C4)c(=O)c2=O)c1O)N1CCCC1 (stereo partly drawn) [2e, 3-(((1S,4R)-Bicyclo[2.2.1]heptan-2-yl)amino)-4-((2-hydroxy-3-(pyrrolidine-1-carbonyl)phenyl)amino)cyclobut-3-ene-1,2-dione]	–	–	60.4	inhibitory effect on the CFPAC1 cell line (survival rate) [3]: no inhibitory effect; Remaining percentage, SIF [4]: 92.2 ± 2.0%; Remaining percentage, liver microsome stability, rat [5]: 84% and 84.2 ± 3.4%; Remaining percentage, liver microsome stability, human [6]: 27% and 27.4 ± 4.3%; Remaining percentage, plasma stability, human [7]: >99%; number of cells traversed into the lower chamber of the Transwell [8]: 727 ± 50 cells; inhibition at 10 µM [9]: 20.2%; Remaining percentage, SGF [10]: >99%; AUC(0-inf) [11]: 8940 ± 3460 ng·h/mL; AUC(0-t) [11]: 8820 ± 3560 ng·h/mL; Cmax [11]: 2860 ± 94 ng/mL; MRT [11]: 3.43 ± 0.73 h; Tmax [11]: 0.33 ± 0.14 h; half-life [11]: 2.58 ± 0.74 h; k el [11]: 7.92e-05 s⁻¹; Remaining percentage, plasma stability, rat [12]: >99%
CN(C)C(=O)c1cccc(Nc2c(NC3C[C@H]4CC[C@@H](C3)N4C(=O)OC(C)(C)C)c(=O)c2=O)c1O (stereo partly drawn) [1b, Tert-butyl (1R,5S)-3-((2-((3-(dimethylcarbamoyl)-2-hydroxyphenyl)amino)-3,4-dioxocyclobut-1-en-1-yl)amino)-8-azabicyclo[3.2.1]octane-8-carboxylate]	> 100 µM	> 100 µM	–	–
CN(C)C(=O)c1cccc(Nc2c(NC3C[C@@H]4CC[C@H]3C4)c(=O)c2=O)c1O (stereo partly drawn) [1a, 3-((2-(((1S,4R)-Bicyclo[2.2.1]heptan-2-yl)amino)-3,4-dioxocyclobut-1-en-1-yl)amino)-2-hydroxy-N,N-dimethylbenzamide]	7 µM	0.062 µM	113	–

Second part, led by results:

IC50 [1]	IC50 [2]	Ratio = CXCR1 IC50/CXCR2 IC50 (selectivity for CXCR2 over CXCR1) [2]	Structure (SMILES)	other results
> 100 µM	0.53 µM	>188.7	Cl.O=C(c1cccc(Nc2c(NC3C[C@@H]4CC[C@H]3C4)c(=O)c2=O)c1O)N1CCNCC1 (stereo partly drawn) [2h, 3-(((1S,4R)-Bicyclo[2.2.1]heptan-2-yl)amino)-4-((2-hydroxy-3-(piperazine-1-carbonyl)phenyl)amino)cyclobut-3-ene-1,2-dione hydrochloride]	–
10.3 µM	0.59 µM	17.5	O=C(c1cccc(Nc2c(NC3C[C@@H]4CC[C@H]3C4)c(=O)c2=O)c1O)N1CCCCC1 (stereo partly drawn) [2f, 3-(((1S,4R)-Bicyclo[2.2.1]heptan-2-yl)amino)-4-((2-hydroxy-3-(piperidine-1-carbonyl)phenyl)amino)cyclobut-3-ene-1,2-dione]	–
6.5 µM	0.092 µM	70.7	CC(C)[S+]([O-])c1c(Cl)ccc(Nc2c(NC3C[C@@H]4CC[C@H]3C4)c(=O)c2=O)c1O (stereo partly drawn) [2d, 3-(((1S,4R)-Bicyclo[2.2.1]heptan-2-yl)amino)-4-((4-chloro-2-hydroxy-3-(isopropylsulfinyl)phenyl)amino)cyclobut-3-ene-1,2-dione]	–
48.8 µM	23.6 µM	2.1	CN(C)C(=O)c1cccc(Nc2c(NCC3C[C@H]4CC[C@@H]3C4)c(=O)c2=O)c1O (stereo partly drawn) [1f, 3-((2-((((1R,4S)-Bicyclo[2.2.1]heptan-2-yl)methyl)amino)-3,4-dioxocyclobut-1-en-1-yl)amino)-2-hydroxy-N,N-dimethylbenzamide]	–
86.1 µM	3.8 µM	22.7	Cc1ccc(Nc2c(NC3C[C@@H]4CC[C@H]3C4)c(=O)c2=O)c(O)c1 (stereo partly drawn) [2a, 3-(((1S,4R)-Bicyclo[2.2.1]heptan-2-yl)amino)-4-((2-hydroxy-4-methylphenyl)amino)cyclobut-3-ene-1,2-dione]	–
5.6 µM	0.42 µM	13.3	CC(C)(C)OC(=O)N1CCN(C(=O)c2cccc(Nc3c(NC4C[C@@H]5CC[C@H]4C5)c(=O)c3=O)c2O)CC1 (stereo partly drawn) [2g, Tert-butyl 4-(3-((2-(((1S,4R)-bicyclo[2.2.1]heptan-2-yl)amino)-3,4-dioxocyclobut-1-en-1-yl)amino)-2-hydroxybenzoyl)piperazine-1-carboxylate]	–
42.7 µM	0.45 µM	94.9	N#Cc1ccc(Nc2c(NC3C[C@@H]4CC[C@H]3C4)c(=O)c2=O)c(O)c1 (stereo partly drawn) [2b, 4-((2-(((1S,4R)-Bicyclo[2.2.1]heptan-2-yl)amino)-3,4-dioxocyclobut-1-en-1-yl)amino)-3-hydroxybenzonitrile]	–
12.4 µM	0.12 µM	103.3	CC(C)S(=O)(=O)c1c(Cl)ccc(Nc2c(NC3C[C@@H]4CC[C@H]3C4)c(=O)c2=O)c1O (stereo partly drawn) [2c, 3-(((1S,4R)-Bicyclo[2.2.1]heptan-2-yl)amino)-4-((4-chloro-2-hydroxy-3-(isopropylsulfonyl)phenyl)amino)cyclobut-3-ene-1,2-dione]	–
